Results taken from ChEMBL document CHEMBL2434875, “Novel nonsecosteroidal VDR agonists with phenyl-pyrrolyl pentane skeleton” (Eur J Med Chem, 2013).
Each block holds one compound with its values, some of them ahead of it. Activity calls are given as the source filed them. No cut-off for these calls is given here.

Legend:
[1] = system: Mus musculus; assay: In vivo calcemic activity in ICR mouse assessed as serum calcium level at 30 mg/kg, sc administered for 7 days (reference value: 8.76 mg/dL); assay type: ADME, organism-based; parameters: dose 30 mg/kg, route subcutaneous; conditions: 168 h
[2] = system: Mus musculus; assay: In vivo calcemic activity in ICR mouse assessed as serum calcium level at 10 mg/kg, sc administered for 7 days (reference value: 8.76 mg/dL); assay type: ADME, organism-based; parameters: dose 10 mg/kg, route subcutaneous; conditions: 168 h
[3] = system: Mus musculus; assay: In vivo calcemic activity in ICR mouse assessed as serum calcium level at 0.5 mg/kg, sc administered for 7 days (reference value: 8.76 mg/dL); assay type: ADME, organism-based; parameters: dose 0.5 mg/kg, route subcutaneous; conditions: 168 h
[4] = system: MCF7; assay: Cytotoxicity against human MCF7 cells after 48 hrs by MTT assay; assay type: functional, cell-based; conditions: MCF7, 48 h
Procedure, shortened: (§1)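 HaCaT or MCF-7 cells grown 48 h at 37 °C, 5% CO₂, no medium change. MTT (5 mg/mL) with DMEM added, 4 h. Medium replaced by DMSO to dissolve formazan, A570 read. IC50 from log-linear dose regression. Compounds above 85% efficacy rescreened for the final IC50. Triplicate experiments.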

[5] = system: HaCaT; assay: Cytotoxicity against human HaCaT cells after 48 hrs by MTT assay; assay type: functional, cell-based; procedure, shortened: as §1
[6] = molecular target: T1, Vitamin D3 receptor (Homo sapiens) (UniProt P11473); assay: Agonist activity at VDR in human HL60 cells assessed as induction of cell differentiation at >50 uM after 96 hrs by NBT reduction assay; assay type: cell-based; conditions: HL-60
T1 sequence (whole entry): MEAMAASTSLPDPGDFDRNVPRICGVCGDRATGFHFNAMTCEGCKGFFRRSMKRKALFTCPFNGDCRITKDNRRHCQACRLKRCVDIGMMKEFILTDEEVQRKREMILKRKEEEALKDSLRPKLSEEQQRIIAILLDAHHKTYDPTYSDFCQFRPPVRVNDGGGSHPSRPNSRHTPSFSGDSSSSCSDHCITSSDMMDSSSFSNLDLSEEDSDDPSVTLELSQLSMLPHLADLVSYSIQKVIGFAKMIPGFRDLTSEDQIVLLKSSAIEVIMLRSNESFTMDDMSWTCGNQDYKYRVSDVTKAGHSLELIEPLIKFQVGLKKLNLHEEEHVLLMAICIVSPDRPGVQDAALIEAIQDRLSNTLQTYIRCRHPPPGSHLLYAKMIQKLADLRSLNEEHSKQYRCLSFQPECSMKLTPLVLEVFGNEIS

[7] = system: MCF7; assay: Cytotoxicity against human MCF7 cells at >50 uM after 48 hrs by MTT assay; assay type: functional, cell-based; procedure, shortened: as §1
[8] = system: HaCaT; assay: Cytotoxicity against human HaCaT cells at >50 uM after 48 hrs by MTT assay; assay type: functional, cell-based; procedure, shortened: as §1
[9] = system: Mus musculus; assay: In vivo calcemic activity in ICR mouse assessed as serum calcium level at 5 ug/kg, sc administered for 7 days (reference value: 8.76 mg/dL); assay type: ADME, organism-based; conditions: 0.005 mg/kg, 168 h

SMILES: CCC(CC)(c1ccc(OCC(O)C(C)(C)C)c(C)c1)c1ccc(C(=O)N[C@H](CO)CCO)n1C (stereo partly specified)
Activity [1]: 8.94 mg/dL
Activity [2]: 9.29 mg/dL
Activity [3]: 8.91 mg/dL
IC50 [4]: 7.83 nM
IC50 [5]: 190 nM

SMILES: CCn1c(C(=O)N[C@@H](CC(=O)O)C(=O)O)ccc1C(CC)(CC)c1ccc(OCC(O)C(C)(C)C)c(C)c1 (stereo partly specified)
Activity [6]: inactive

SMILES: CCn1c(C(=O)NCC(=O)OC)ccc1C(CC)(CC)c1ccc(OCC(=O)C(C)(C)C)c(C)c1
growth inhibition (GI) [7]: inactive
growth inhibition (GI) [8]: inactive

SMILES: CCn1c(C(=O)N[C@@H](CC(=O)OC)C(=O)OC)ccc1C(CC)(CC)c1ccc(OCC(=O)C(C)(C)C)c(C)c1
Activity [6]: inactive

SMILES: CCC(CC)(c1ccc(OCC(O)C(C)(C)C)c(C)c1)c1ccc(C(=O)NCCCO)n1C (stereo unspecified)
IC50 [4]: 16400 nM
growth inhibition (GI) [8]: inactive

SMILES: CCC(CC)(c1ccc(OCC(O)C(C)(C)C)c(C)c1)c1ccc(C(=O)NCC(=O)O)n1C (stereo unspecified)
growth inhibition (GI) [7]: inactive
IC50 [5]: 9810 nM

SMILES: C=C1/C(=C\C=C2/CCC[C@]3(C)[C@@H]([C@H](C)CC[C@@H](O)C(C)C)CC[C@@H]23)C[C@@H](O)C[C@@H]1O [TACALCITOL]
Activity [9]: 12.14 mg/dL
IC50 [4]: 57 nM
IC50 [5]: 2070 nM

SMILES: CCn1c(C(=O)N[C@H](CO)CCO)ccc1C(CC)(CC)c1ccc(OCC(O)C(C)(C)C)c(C)c1 (stereo partly specified)
IC50 [4]: 300 nM
IC50 [5]: 1250 nM

SMILES: CCC(CC)(c1ccc(OCC(=O)C(C)(C)C)c(C)c1)c1ccc(C(=O)NCC(=O)OC)n1C
growth inhibition (GI) [7]: inactive
growth inhibition (GI) [8]: inactive

SMILES: CCn1c(C(=O)NCCC(=O)O)ccc1C(CC)(CC)c1ccc(OCC(O)C(C)(C)C)c(C)c1 (stereo unspecified)
growth inhibition (GI) [7]: inactive
growth inhibition (GI) [8]: inactive

SMILES: CCC(CC)(c1ccc(OCC(=O)C(C)(C)C)c(C)c1)c1ccc(C(=O)NCCC(=O)OC)n1C
growth inhibition (GI) [7]: inactive
IC50 [5]: 28900 nM

SMILES: CCn1c(C(=O)N[C@@H](C)CO)ccc1C(CC)(CC)c1ccc(OCC(O)C(C)(C)C)c(C)c1 (stereo partly specified)
Activity [1]: 9.08 mg/dL
Activity [2]: 8.3 mg/dL
Activity [3]: 8.09 mg/dL
IC50 [4]: 307 nM
IC50 [5]: 2060 nM

SMILES: CCC(CC)(c1ccc(OCC(O)C(C)(C)C)c(C)c1)c1ccc(C(=O)NCCC(=O)O)n1C (stereo unspecified)
growth inhibition (GI) [7]: inactive
growth inhibition (GI) [8]: inactive

SMILES: CCn1c(C(=O)N[C@@H](C)C(=O)O)ccc1C(CC)(CC)c1ccc(OCC(O)C(C)(C)C)c(C)c1 (stereo partly specified)
IC50 [4]: 180 nM
growth inhibition (GI) [8]: inactive

SMILES: CCn1c(C(=O)NCCO)ccc1C(CC)(CC)c1ccc(OCC(O)C(C)(C)C)c(C)c1 (stereo unspecified)
IC50 [4]: 1810 nM
IC50 [5]: 2080 nM

SMILES: CCC(CC)(c1ccc(OCC(=O)C(C)(C)C)c(C)c1)c1ccc(C(=O)N[C@@H](C)C(=O)O)n1C
growth inhibition (GI) [7]: inactive
growth inhibition (GI) [8]: inactive

SMILES: CCC(CC)(c1ccc(OCC(=O)C(C)(C)C)c(C)c1)c1ccc(C(=O)N[C@@H](CC(=O)O)C(=O)O)n1C
IC50 [4]: 160 nM
growth inhibition (GI) [8]: inactive

SMILES: CCC(CC)(c1ccc(OCC(O)C(C)(C)C)c(C)c1)c1ccc(C(=O)N[C@@H](C)CO)n1C (stereo partly specified)
growth inhibition (GI) [7]: inactive
IC50 [5]: 15700 nM

SMILES: CCn1c(C(=O)NCC(=O)O)ccc1C(CC)(CC)c1ccc(OCC(O)C(C)(C)C)c(C)c1 (stereo unspecified)
Activity [6]: inactive

SMILES: CCn1c(C(=O)NCCCO)ccc1C(CC)(CC)c1ccc(OCC(O)C(C)(C)C)c(C)c1 (stereo unspecified)
Activity [6]: inactive

The next lines start with the values.

Activity [6]: inactive
SMILES: CCn1c(C(=O)N[C@@H](C)C(=O)OC)ccc1C(CC)(CC)c1ccc(OCC(=O)C(C)(C)C)c(C)c1

Activity [6]: inactive
SMILES: CCn1c(C(=O)N[C@@H](CC(=O)O)C(=O)O)ccc1C(CC)(CC)c1ccc(OCC(=O)C(C)(C)C)c(C)c1

Activity [6]: inactive
SMILES: CCC(CC)(c1ccc(OCC(O)C(C)(C)C)c(C)c1)c1ccc(C(=O)N[C@@H](C)C(=O)O)n1C (stereo partly specified)

Activity [6]: inactive
SMILES: CCn1c(C(=O)NCC(=O)O)ccc1C(CC)(CC)c1ccc(OCC(=O)C(C)(C)C)c(C)c1

Activity [6]: inactive
SMILES: CCn1c(C(=O)NCCC(=O)O)ccc1C(CC)(CC)c1ccc(OCC(=O)C(C)(C)C)c(C)c1

Activity [6]: inactive
SMILES: CCC(CC)(c1ccc(OCC(O)C(C)(C)C)c(C)c1)c1ccc(C(=O)N[C@@H](CC(=O)O)C(=O)O)n1C (stereo partly specified)

Activity [6]: inactive
SMILES: CCC(CC)(c1ccc(OCC(=O)C(C)(C)C)c(C)c1)c1ccc(C(=O)NCCC(=O)O)n1C

Activity [6]: inactive
SMILES: CCC(CC)(c1ccc(OCC(=O)C(C)(C)C)c(C)c1)c1ccc(C(=O)N[C@@H](C)C(=O)OC)n1C

Activity [6]: inactive
SMILES: CCC(CC)(c1ccc(OCC(=O)C(C)(C)C)c(C)c1)c1ccc(C(=O)NCC(=O)O)n1C

Activity [6]: inactive
SMILES: CCn1c(C(=O)NCCC(=O)OC)ccc1C(CC)(CC)c1ccc(OCC(=O)C(C)(C)C)c(C)c1

Activity [6]: inactive
SMILES: CCC(CC)(c1ccc(OCC(=O)C(C)(C)C)c(C)c1)c1ccc(C(=O)N[C@@H](CC(=O)OC)C(=O)OC)n1C

Activity [6]: inactive
SMILES: CCC(CC)(c1ccc(OCC(O)C(C)(C)C)c(C)c1)c1ccc(C(=O)NCCO)n1C (stereo unspecified)

Activity [6]: inactive
SMILES: CCn1c(C(=O)N[C@@H](C)C(=O)O)ccc1C(CC)(CC)c1ccc(OCC(=O)C(C)(C)C)c(C)c1
